A word on the IC50: it is the concentration at which inhibition is half-maximal.

Active and inactive are the calls of the source. The rule behind the calls is not given here. Some results are limits rather than exact numbers.

In assay [1] the target is Tumour suppressor p53/oncoprotein Mdm2 (Homo sapiens, UniProt Q00987). Put plainly: Inhibition of human MDM2 (1 to 125 residues) and p53 (unknown origin) interaction pre-incubated for 20 mins before peptide-2-biot addition and measured after 3 hrs by HTRF assay. The assay is classed as protein assay. (Time-resolved FRET reads energy transfer from a long-lived donor to a nearby acceptor.)

In assay [2] the test system is HCT-116. Kind of assay: Antiproliferative activity against human HCT116 cells expressing wild type p53 incubated for 72 hrs by MTS assay. The assay is classed as functional, cell-based. Particulars: HCT-116, 72 h. The essentials:
(§1)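 Cells treated with compound for 72 h; IC50 fitted to polynomial curves from three separate experiments, reported as average with standard deviation. HCT116 p53 −/− is an isogenic p53 knockout line. H1299 carries a homozygous partial deletion of the p53 gene and expresses no p53 protein.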

The test system of the next assay is NCI-H1299. Kind of assay: Antiproliferative activity against p53 -/- human NCI-H1299 cells incubated for 72 hrs by MTS assay. The class given is functional, cell-based. The settings on record: NCI-H1299, 72 h. The gist of the method:
as §1
(In general: Tetrazolium dyes change colour on reduction, which living cells bring about.)

The next assay concerns SJSA-1. Put plainly: Antiproliferative activity against human SJSA1 cells expressing wild type p53 incubated for 72 hrs by MTS assay. The class given is functional, cell-based. The settings on record: SJSA-1, 72 h. The gist of the method:
as §1

Assay [3] concerns HCT-116. Kind of assay: Antiproliferative activity against p53 -/- human HCT116 cells incubated for 72 hrs by MTS assay. The assay is classed as functional, cell-based. The settings on record: HCT-116, 72 h. The essentials:
as §1

The target of assay [4] is T1, Tumour suppressor p53/oncoprotein Mdm2 (Homo sapiens) (UniProt P04637+Q00987). Put plainly: Inhibition of MDM2/p53 interaction in human HCT116 cells expressing wild type p53 assessed as increase in p21 protein levels at 10 uM incubated for 6 hrs by Western blot method. The class given is cell-based. The gist of the method: (§2)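 HCT116 cells, p53 +/+ and isogenic p53 −/−, treated with compound at 10 μM for 6 h. Lysates probed by Western blot for p53, MDM2 and p21 protein levels. Actin served as the loading control.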
For orientation: A western blot detects proteins with antibodies after separation by electrophoresis.

The target of assay [5] is T1, Tumour suppressor p53/oncoprotein Mdm2 (Homo sapiens). Kind of assay: Inhibition of MDM2/p53 interaction in human HCT116 cells deficient in p53 assessed as increase in p53 activation at 10 uM incubated for 6 hrs by Western blot method. The class given is cell-based. The essentials: as §2
Assay [6] has the same target. Kind of assay: Inhibition of MDM2/p53 interaction in human HCT116 cells expressing wild type p53 assessed as increase in p53 activation at 10 uM incubated for 6 hrs by Western blot method. The assay is classed as cell-based. The gist of the method: as §2
For assay [7] the target is unchanged. Put plainly: Inhibition of MDM2/p53 interaction in human HCT116 cells deficient in p53 assessed as increase in p21 protein levels at 10 uM incubated for 6 hrs by Western blot method. The class given is cell-based. The gist of the method:
as §2

The target is the same in assay [8]. Put plainly: Inhibition of MDM2/p53 interaction in human HCT116 cells deficient in p53 assessed as increase in MDM2 protein levels at 10 uM incubated for 6 hrs by Western blot method. The class given is cell-based. The gist of the method:
as §2

Assay [9] shares this target. Put plainly: Inhibition of MDM2/p53 interaction in human HCT116 cells expressing wild type p53 assessed as increase in MDM2 protein levels at 10 uM incubated for 6 hrs by Western blot method. The assay is classed as cell-based. The essentials: as §2

Tumour suppressor p53/oncoprotein Mdm2, sequence (P04637 whole entry, the tested form may be a part): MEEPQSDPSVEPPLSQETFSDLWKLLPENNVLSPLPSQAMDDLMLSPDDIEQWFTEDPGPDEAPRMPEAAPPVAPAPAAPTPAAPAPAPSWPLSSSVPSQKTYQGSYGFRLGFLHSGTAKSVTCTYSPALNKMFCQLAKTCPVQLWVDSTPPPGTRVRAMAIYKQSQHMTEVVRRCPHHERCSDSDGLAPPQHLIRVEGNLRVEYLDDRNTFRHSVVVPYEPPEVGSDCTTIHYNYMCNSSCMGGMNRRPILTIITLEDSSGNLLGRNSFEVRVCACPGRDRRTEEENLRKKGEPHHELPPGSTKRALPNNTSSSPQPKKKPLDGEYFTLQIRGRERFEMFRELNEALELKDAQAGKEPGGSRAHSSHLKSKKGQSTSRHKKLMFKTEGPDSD
Tumour suppressor p53/oncoprotein Mdm2, sequence (Q00987 whole entry, the tested form may be a part): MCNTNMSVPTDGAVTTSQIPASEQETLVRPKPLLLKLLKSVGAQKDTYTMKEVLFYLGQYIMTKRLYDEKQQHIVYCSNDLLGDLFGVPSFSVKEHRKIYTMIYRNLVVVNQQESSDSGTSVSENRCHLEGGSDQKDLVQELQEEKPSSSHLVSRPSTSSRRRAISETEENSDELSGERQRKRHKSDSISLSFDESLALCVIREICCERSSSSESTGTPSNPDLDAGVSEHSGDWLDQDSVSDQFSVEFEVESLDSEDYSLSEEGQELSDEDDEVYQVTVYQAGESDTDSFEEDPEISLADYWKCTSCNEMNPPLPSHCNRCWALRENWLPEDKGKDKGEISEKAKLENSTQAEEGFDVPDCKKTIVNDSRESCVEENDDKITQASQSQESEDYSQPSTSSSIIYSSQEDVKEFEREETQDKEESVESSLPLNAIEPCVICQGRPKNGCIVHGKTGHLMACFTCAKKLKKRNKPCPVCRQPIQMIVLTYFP
T1 sequence (P04637 whole entry, looked up): as the sequence (P04637 whole entry, the tested form may be a part) above
T1 sequence (Q00987 whole entry, looked up): as the sequence (Q00987 whole entry, the tested form may be a part) above

In assay [1], `CC(C)(C)C[C@@H]1C=C(C(=O)N[C@H]2CC[C@H](O)CC2)[C@H](c2cccc(Cl)c2F)[C@]12C(=O)Nc1cc(Cl)ccc12` (racemic) displayed an IC50 of 0.619 µM.

For `CC(C)(C)CC1C=C(C(=O)Nc2ccc(C(=O)O)cc2)C(c2cccc(Cl)c2F)C12C(=O)Nc1cc(Cl)ccc12` (single isomer, unassigned; (+)), the IC50 in assay [1] came to 0.655 µM.

With `CC(C)(C)C[C@@H]1C=C(C(=O)O)[C@H](c2cccc(Cl)c2F)[C@]12C(=O)Nc1cc(Cl)ccc12` (racemic), the IC50 in the assay on HCT-116 [2] was 10.5 µM; in the assay with NCI-H1299, greater than 20 µM; in the assay with SJSA-1, 7.44 µM; in assay [1], 0.0101 µM; with HCT-116 [3], greater than 20 µM.

`CC(C)(C)C[C@@H]1C=C(C(=O)NCCN2CCOCC2)[C@H](c2cccc(Cl)c2F)[C@]12C(=O)Nc1cc(Cl)ccc12` (racemic): the IC50 with HCT-116 [2] was 4.84 µM; in the assay with NCI-H1299, greater than 20 µM; with SJSA-1 it was 7.5 µM; in assay [1], 0.033 µM; in the assay on HCT-116 [3], greater than 20 µM.

For the compound `CC(C)(C)CC1C=C(C(=O)Nc2ccc(C(=O)O)cc2)C(c2cccc(Cl)c2F)C12C(=O)Nc1cc(Cl)ccc12` (single isomer, unassigned; (-)), the midpoint of inhibition in assay [1], the IC50, lay at 1.04 µM.

Consider `CC(C)(C)CC1C=C(C(=O)O)C(c2cccc(Cl)c2F)C12C(=O)Nc1cc(Cl)ccc12` (single isomer, unassigned; (+)) [listing 1 of 2 here], for which the inhibition result in assay [4], in assay [6] and in assay [9] was “Active” in each case. Also, the inhibition entry in assay [5], in assay [7] and in [8] was “inactive” in each case.

As to `CC(C)(C)C[C@@H]1C=C(C(=O)Nc2ccc(C(=O)O)cc2)[C@H](c2cccc(Cl)c2F)[C@]12C(=O)Nc1cc(Cl)ccc12` (racemic), in assay [1], the IC50 was 0.35 µM.

On to `CC(C)(C)CC1C=C(C(=O)NCCN2CCOCC2)C(c2cccc(Cl)c2F)C12C(=O)Nc1cc(Cl)ccc12` (single isomer, unassigned; (-)), for which the IC50 in assay [1] is 1.14 µM.

`CC(C)(C)CC1C=C(C(=O)NC2CCC(O)CC2)C(c2cccc(Cl)c2F)C12C(=O)Nc1cc(Cl)ccc12` (single isomer, unassigned; (+)) came in with an IC50 in assay [1] of 0.303 µM.

In the case of `CC(C)(C)CC1C=C(C(=O)NCCN2CCOCC2)C(c2cccc(Cl)c2F)C12C(=O)Nc1cc(Cl)ccc12` (single isomer, unassigned; (+)) [listing 1 of 2 here], the inhibition result in assay [4], in assay [6] and in assay [9] was “Active” throughout. Further, the inhibition result in assay [5], in assay [7] and in [8] was “inactive” in each case.

Consider `CC(C)(C)CC1C=C(C(=O)O)C(c2cccc(Cl)c2F)C12C(=O)Nc1cc(Cl)ccc12` (single isomer, unassigned; (+)) [listing 2 of 2 here], for which the IC50 in the assay with HCT-116 [2] is 11.6 µM; in the assay with NCI-H1299, greater than 20 µM; with SJSA-1 it was 7.8 µM; in assay [1], 0.0031 µM; with HCT-116 [3], greater than 20 µM.

As for `CC(C)(C)CC1C=C(C(=O)NC2CC(C)(O)C2)C(c2cccc(Cl)c2F)C12C(=O)Nc1cc(Cl)ccc12` (single isomer, unassigned; (+)), half-maximal inhibition in assay [1] (IC50) was put at 0.712 µM.

`CC(C)(C)C[C@@H]1C=C(C(=O)NCCN2CCOCC2)[C@@H](c2cccc(Cl)c2F)[C@]12C(=O)Nc1cc(Cl)ccc12` (racemic): the IC50 in assay [1] is 3.38 µM.

`CC(C)(C)C[C@H]1C=C(C(=O)NCCN2CCOCC2)[C@@H](c2cccc(Cl)c2F)[C@]12C(=O)Nc1cc(Cl)ccc12` (racemic): the IC50 in assay [1] was found to be 3.68 µM.

On to `CC(C)(C)C[C@H]1C=C(C(=O)NCCN2CCOCC2)[C@H](c2cccc(Cl)c2F)[C@]12C(=O)Nc1cc(Cl)ccc12` (racemic), for which the IC50 in assay [1] was 0.739 µM.

In assay [1], `CC(C)(C)CC1C=C(C(=O)NC2CCC(O)CC2)C(c2cccc(Cl)c2F)C12C(=O)Nc1cc(Cl)ccc12` (single isomer, unassigned; (-)) had an IC50 of 3.72 µM.

As for `CC(C)(C)CC1C=C(C(=O)NC2CC(C)(O)C2)C(c2cccc(Cl)c2F)C12C(=O)Nc1cc(Cl)ccc12` (single isomer, unassigned; (-)), the IC50 in assay [1] turned out to be 3.03 µM.

In the case of `CC(C)(C)C[C@@H]1C=C(C(=O)N[C@H]2C[C@@](C)(O)C2)[C@H](c2cccc(Cl)c2F)[C@]12C(=O)Nc1cc(Cl)ccc12` (racemic), in assay [1], half-maximal inhibition (IC50) was put at 1.26 µM.

In the case of `CC(C)(C)CC1C=C(C(=O)O)C(c2cccc(Cl)c2F)C12C(=O)Nc1cc(Cl)ccc12` (stereo in doubt; (-)-8'), half-maximal inhibition in [1] (IC50) required 0.538 µM.

Regarding `CC(C)(C)CC1C=C(C(=O)NCCN2CCOCC2)C(c2cccc(Cl)c2F)C12C(=O)Nc1cc(Cl)ccc12` (single isomer, unassigned; (+)) [listing 2 of 2 here], the IC50 with HCT-116 [2] was 2.92 µM; in the assay with NCI-H1299 it was 9.73 µM; in the assay on SJSA-1 it was 0.96 µM; in assay [1], 0.0237 µM; with HCT-116 [3], greater than 20 µM.

For the compound `COc1ccc(C2=N[C@@H](c3ccc(Cl)cc3)[C@@H](c3ccc(Cl)cc3)N2C(=O)N2CCNC(=O)C2)c(OC(C)C)c1` [NUTLIN-3], the IC50 in the assay with HCT-116 [2] was 1.3 µM; with NCI-H1299 it was 10.4 µM; in the assay on SJSA-1, 1.44 µM; in the assay on HCT-116 [3], greater than 20 µM.

The record behind these values is ChEMBL document CHEMBL4196214, “Inhibition of p53-Murine Double Minute 2 (MDM2) Interactions with 3,3'-Spirocyclopentene Oxindole Derivatives” (J Med Chem, 2018).
